Assay results pooled from the literature.
Compare with care: the assays were run in different laboratories.
HDAC5: Histone deacetylase 5 (HDAC5, Homo sapiens, UniProt Q9UQL6)
DRD3: D(3) dopamine receptor (DRD3, Homo sapiens, UniProt P35462)
SLC6A3: Sodium-dependent dopamine transporter (SLC6A3, Homo sapiens, UniProt Q01959)

Compound	target	effect on	mode	method	IC50
O=C(NO)c1ccc(Cn2cnc3c(Nc4cccc([N+](=O)[O-])c4)ncnc32)cc1	HDAC5	enzyme activity	inhibitor		1.14 µM
COc1ccc(N(Cc2nc(-c3ccc(F)cc3)cs2)C(=O)CCCCCC(=O)NO)cc1	HDAC5	enzyme activity	inhibitor		> 10 µM
Cc1[nH]c(C)c(S(=O)(=O)Nc2ccc(C(F)(F)F)c(Cl)c2)c1C(=O)N1CCCC1	DRD3	β-arrestin recruitment	antagonist		2.8 µM
CN(C)C(=O)c1cc2cnc(Nc3ccc(-c4cccc5c(=O)cc(N6CCOCC6)oc45)cc3)nc2n1C1CCCC1	DNA-dependent protein kinase catalytic subunit (PRKDC, Homo sapiens, UniProt P78527)	enzyme activity	inhibitor		0.202 µM
Cc1[nH]c(C)c(C(=O)N2CCC(F)(F)C2)c1C(=O)Nc1ccc(C(F)(F)F)c(Cl)c1	DRD3	β-arrestin recruitment	antagonist		41 µM
CN1CCN(c2nc(-c3cc4cc(Br)ccc4oc3=O)cs2)CC1	Carbonic anhydrase 12 (CA12, Homo sapiens, UniProt O43570)	enzyme activity	inhibitor	absorbance	2.82 µM
N=C(N)c1ccc(OCCCCCOc2ccc(C(=N)N)cc2)cc1	Coagulation factor XI (F11, Homo sapiens, UniProt P03951)	enzyme activity	inhibitor	absorbance	> 100 µM
CCc1ccc(NS(=O)(=O)c2c(C)[nH]c(C)c2C(=O)N2CCC(F)(F)C2)cc1Cl	DRD3	β-arrestin recruitment	antagonist		5.2 µM
CCCN(CCC)S(=O)(=O)c1ccc(C(=O)O)cc1	Taste receptor type 2 member 16 (TAS2R16, Homo sapiens, UniProt Q9NYV7, N96T)	inositol phosphate	antagonist	TR-FRET	2180 µM
CNc1nc(C#Cc2ccc(Cl)s2)nc2c1ncn2[C@H]1[C@H](O)[C@H](O)[C@]2(CC#N)C[C@H]12	SLC6A3	transporter uptake	inhibitor	radiometric	0.36 µM
Cc1cc(O)c(-c2ccc([C@@H](C)CN(C)C)cc2)c2c1[nH]c(=O)c1sccc12	Cyclin-dependent kinase 12, with cyclin K (CDK12, Homo sapiens, UniProt Q9NYV4)	enzyme activity	inhibitor		> 1 µM
COc1c(Cl)cccc1Nc1c(-c2ccncc2OC[C@@H]2COCCO2)[nH]c2c1C(=O)NCC2	Discoidin domain-containing receptor 2 (DDR2, Homo sapiens, UniProt Q16832)	ligand displacement		TR-FRET	0.053 µM
N#CC[C@@]12C[C@@H]1[C@@H](n1cnc3c(NCCCCCCc4ccccc4)nc(I)nc31)[C@H](O)[C@@H]2O	SLC6A3	transporter uptake	inhibitor	radiometric	1.7 µM
Cc1[nH]c(C)c(S(=O)(=O)Nc2ccc(C(F)(F)F)c(Cl)c2)c1C(=O)N1CCc2ccccc21	DRD3	G protein activation	antagonist	BRET	21 µM
NC(=O)c1nnn(Cc2cc(Cl)c(C(=O)c3ccc(Cl)cc3)c(Cl)c2)c1N	SLC6A3	transporter uptake	inhibitor		0.069 µM
COc1ccc(N(Cc2csc(-c3ccc(Br)cc3)n2)C(=O)CCCCCC(=O)NO)cc1	HDAC5	enzyme activity	inhibitor		> 10 µM
